According to ChEMBL document CHEMBL3808365, “Potent and Selective CK2 Kinase Inhibitors with Effects on Wnt Pathway Signaling in Vivo” (ACS Med Chem Lett, 2016):
≈ marks a conversion by molar mass, not a printed value. Blank lines part the entries; values can stand above or below the compound they belong to. Calls of active or inactive are those of the source. The rule behind the calls is not given here.

How the values were obtained:
[1] = Intrinsic clearance in rat hepatocyte assessed per 10^6 cells; assay type: ADME, cell-based; conditions: hepatocytes, read-out: CLH
[2] = target: Casein kinase II subunit alpha (Homo sapiens, UniProt P68400); assay: Inhibition of full length N-terminal 6xHis-tagged recombinant human CK2alpha expressed in fall armyworm Sf21 cells using BODIPY-FL-RRRDDDSDDD-CONH2 as substrate after 90 mins by mobility shift assay
[3] = Aqueous solubility of the compound in phosphate buffer at pH 7.4 incubated for 24 hrs by LC/MS/MS method; assay type: physicochemical
[4] = Fraction unbound in human plasma at 10 uM by equilibrium dialysis method; assay type: ADME, cell-free
[5] = target: Casein kinase II (Homo sapiens, UniProt P19784+P67870+P68400); assay: Inhibition of CK2 in human DLD1 HA-myr-AKT1 cells assessed as suppression of AKTser129 phosphorylation after 3 to 24 hrs by Western blot analysis
[6] = Inhibition of CK2 in mouse L-Wnt3a cells assessed as suppression of Wnt3a-mediated L S/L Super TOPFlash reporter gene transcription after 24 hrs; conditions: L Wnt-3A
[7] = Intrinsic clearance in human liver microsomes; assay type: ADME; conditions: read-out: CLH
[8] = Antiproliferative activity against human SW620 cells after 72 hrs by alamar blue assay; assay type: functional; conditions: SW-620, 72 h
[9] = Antiproliferative activity against human […] cells after 72 hrs by alamar blue assay; assay type: functional; conditions: HCT-116, 72 h
[10] = tested on: Mus musculus; assay: In vivo inhibition of active beta-catenin phosphorylation at Ser37 or Thr41 in human SW620 cells xenografted in iv dosed Ncr nu/nu mouse after 48 hrs by Western blot analysis; assay type: functional, organism-based; conditions: SW-620
Summary of the method: (§1)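 SW620 (APC mutant) xenograft mice dosed IV at 10 or 30 mg/kg; pAKT S129 and active β-catenin measured by Western blot of tumor lysates, one lane per vehicle- or compound-treated animal.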

[11] = Antitumor activity against human SW620 cells harboring APC mutation xenografted in Ncr nu/nu mouse at 30 mg/kg, ip administered as bolus dose for once in every week for 3 weeks; assay type: functional; conditions: SW-620, ip, 504 h, read-out: TGI
Summary of the method: (§2)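 Mouse xenografts (HCT-116 β-catenin mutant; SW620 APC mutant) dosed at 30 mg/kg weekly for 3 cycles; efficacy expressed as % tumor growth inhibition.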

[12] = target: Homeodomain-interacting protein kinase 4 (Homo sapiens) (UniProt Q8NE63); assay: Inhibition of Hipk4 (unknown origin) at 0.1 uM by quantitative PCR
Summary of the method: (§3)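 Single-concentration screen at 0.1 μM, run as part of a selectivity panel of 402 kinases.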

[13] = target: Homeodomain-interacting protein kinase 3 (Homo sapiens) (UniProt Q9H422); assay: Inhibition of Hipk3 (unknown origin) at 0.1 uM by quantitative PCR; summary of the method: as §3
[14] = tested on: SW-620; assay: Antitumor activity against human SW620 cells harboring APC mutation xenografted in ip dosed Ncr nu/nu mouse administered as bolus dose for once in every week for 3 weeks; assay type: functional, organism-based
[15] = tested on: Mus musculus; assay: In vivo inhibition of Wnt-associated Tcf4-luciferase gene transcription in human DLD1 cells xenografted in Ncr nu/nu mouse at 10 mg/kg, iv measured at 8 hrs; assay type: functional; conditions: DLD-1, iv
[16] = tested on: Mus musculus; assay: In vivo inhibition of AKT phosphorylation in human SW620 cells xenografted in iv dosed Ncr nu/nu mouse after 48 hrs by Western blot analysis; assay type: functional, organism-based; conditions: SW-620; summary of the method: as §1
[17] = target: Bone morphogenetic protein receptor type-1B (Homo sapiens) (UniProt O00238); assay: Inhibition of BMPR1b (unknown origin) at 0.1 uM by quantitative PCR
[18] = tested on: Mus musculus; assay: In vivo inhibition of AKT phosphorylation at S129 in human DLD1 cells xenografted in Ncr nu/nu mouse at 10 mg/kg, iv measured up to 24 hrs; assay type: functional, organism-based; conditions: DLD-1
Summary of the method: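 DLD-1 TOPflash xenograft mice given a single 10 mg/kg IV dose; tumor AKT Ser129 phosphorylation assessed out to 24 h.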

[19] = target: Dual specificity tyrosine-phosphorylation-regulated kinase 1A (Homo sapiens) (UniProt Q13627); assay: Inhibition of Dyrk1a (unknown origin) at 0.1 uM by quantitative PCR; summary of the method: as §3
[20] = Antitumor activity against human HCT116 cells harboring beta-catenin mutation xenografted in Ncr nu/nu mouse at 30 mg/kg, ip administered as bolus dose for once in every week for 3 weeks; assay type: functional; conditions: HCT-116, ip, 504 h, read-out: TGI; summary of the method: as §2
[21] = Antiproliferative activity against human DLD1 cells after 72 hrs by alamar blue assay; assay type: functional; conditions: DLD-1, 72 h
[22] = target: Homeodomain-interacting protein kinase 2 (Homo sapiens) (UniProt Q9H2X6); conditions: 0.1 uM
[23] = target: Dual specificity tyrosine-phosphorylation-regulated kinase 3 (Homo sapiens) (UniProt O43781); assay: Inhibition of Dyrk3 (unknown origin) at 0.1 uM by quantitative PCR; summary of the method: as §3
[24] = target: Dual specificity tyrosine-phosphorylation-regulated kinase 1B (Homo sapiens) (UniProt Q9Y463); assay: Inhibition of Dyrk1b (unknown origin) 0.1 uM by quantitative PCR; summary of the method: as §3
[25] = tested on: Plasma; assay: Drug uptake in Ncr nu/nu mouse plasma xenografted with human DLD1 cells at 10 mg/kg, iv measured up to 24 hrs; assay type: ADME, organism-based, DLD-1; conditions: in vivo
Summary of the method: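 Single 10 mg/kg IV dose in DLD-1 TOPflash xenograft mice; plasma drug concentration followed to 24 h.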

[26] = target: Death-associated protein kinase 3 (Homo sapiens) (UniProt O43293); assay: Inhibition of Dapk3 (unknown origin) at 0.1 uM by quantitative PCR; summary of the method: as §3
[27] = tested on: Mus musculus; assay: Toxicity in Ncr nu/nu mouse xenografted with human SW620 cells harboring APC mutation assessed as reduction in body weight at 30 mg/kg, ip measured on day 25; assay type: organism-based, SW-620; parameters: scale not given: the % may be the effect or the level left; conditions: in vivo
Summary of the method: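 SW620 (APC mutant) xenograft mice dosed weekly for 3 cycles; body weight change in treated animals recorded on day 25 as mean % change.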

[28] = target: Dual specificity tyrosine-phosphorylation-regulated kinase 4 (Homo sapiens) (UniProt Q9NR20); assay: Inhibition of Dyrk4 (unknown origin) at 0.1 uM by quantitative PCR; summary of the method: as §3
[29] = tested on: Mus musculus; assay: Toxicity in ip dosed Ncr nu/nu mouse xenografted with human SW620 cells harboring APC mutation assessed as reversible body weight loss measured on day 25; assay type: organism-based, SW-620; conditions: in vivo
[30] = target: Death-associated protein kinase 2 (Homo sapiens) (UniProt Q9UIK4); assay: Inhibition of Dapk2 (unknown origin) at 0.1 uM by quantitative PCR; summary of the method: as §3
[31] = target: Homeodomain-interacting protein kinase 1 (Homo sapiens) (UniProt Q86Z02); assay: Inhibition of Hipk1 (unknown origin) at 0.1 uM by quantitative PCR; summary of the method: as §3
[32] = tested on: L-Wnt3a; assay: Inhibition of CK2 in mouse L-Wnt3a cells assessed as depletion of active form of beta-catenin after 1 hr by Western blot method; assay type: cell-based
[33] = tested on: Mus musculus; assay: Toxicity in ip dosed Ncr nu/nu mouse xenografted with human HCT-116 cells harboring beta-catenin mutation assessed as reversible body weight loss measured on day 25; assay type: organism-based; conditions: in vivo
[34] = tested on: HCT-116; assay: Antitumor activity against human HCT116 cells harboring beta-catenin mutation xenografted in ip dosed Ncr nu/nu mouse administered as bolus dose for once in every week for 3 weeks; assay type: functional, organism-based
[35] = target: Voltage-gated inwardly rectifying potassium channel KCNH2 (Homo sapiens, UniProt Q12809); assay: Inhibition of human ERG expressed in CHO cells by patch clamp assay; assay type: cell-based
Sequence of Voltage-gated inwardly rectifying potassium channel KCNH2 (Q12809 whole entry): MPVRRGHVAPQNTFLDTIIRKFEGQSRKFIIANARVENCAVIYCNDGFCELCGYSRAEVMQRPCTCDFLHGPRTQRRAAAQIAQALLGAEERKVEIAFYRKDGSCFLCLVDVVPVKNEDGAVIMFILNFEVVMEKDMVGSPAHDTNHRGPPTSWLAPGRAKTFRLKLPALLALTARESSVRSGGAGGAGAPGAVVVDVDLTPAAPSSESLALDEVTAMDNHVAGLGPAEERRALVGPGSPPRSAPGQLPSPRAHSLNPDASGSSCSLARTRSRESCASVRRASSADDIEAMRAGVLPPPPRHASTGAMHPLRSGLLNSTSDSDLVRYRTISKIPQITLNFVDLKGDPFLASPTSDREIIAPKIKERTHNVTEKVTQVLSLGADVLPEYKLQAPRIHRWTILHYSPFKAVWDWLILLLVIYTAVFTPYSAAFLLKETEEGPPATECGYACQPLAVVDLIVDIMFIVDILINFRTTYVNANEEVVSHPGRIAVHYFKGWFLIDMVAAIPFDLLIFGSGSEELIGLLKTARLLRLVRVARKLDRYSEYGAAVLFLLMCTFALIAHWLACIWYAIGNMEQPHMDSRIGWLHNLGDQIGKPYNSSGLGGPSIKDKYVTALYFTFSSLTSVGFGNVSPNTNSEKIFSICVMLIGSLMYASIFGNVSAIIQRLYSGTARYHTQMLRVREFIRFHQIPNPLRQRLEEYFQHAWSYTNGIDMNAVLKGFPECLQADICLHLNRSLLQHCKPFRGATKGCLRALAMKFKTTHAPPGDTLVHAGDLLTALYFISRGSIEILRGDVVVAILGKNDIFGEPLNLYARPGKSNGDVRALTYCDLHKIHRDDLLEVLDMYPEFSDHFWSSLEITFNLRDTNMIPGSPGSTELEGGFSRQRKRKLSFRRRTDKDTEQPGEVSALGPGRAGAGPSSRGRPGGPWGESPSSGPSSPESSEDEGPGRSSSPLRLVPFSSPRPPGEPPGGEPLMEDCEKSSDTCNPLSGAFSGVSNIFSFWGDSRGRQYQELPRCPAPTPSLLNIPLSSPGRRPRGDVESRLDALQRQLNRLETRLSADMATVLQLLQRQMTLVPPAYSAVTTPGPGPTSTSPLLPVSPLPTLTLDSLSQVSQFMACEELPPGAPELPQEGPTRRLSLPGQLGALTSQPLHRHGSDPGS

Sequence of Casein kinase II subunit alpha (P68400 whole entry): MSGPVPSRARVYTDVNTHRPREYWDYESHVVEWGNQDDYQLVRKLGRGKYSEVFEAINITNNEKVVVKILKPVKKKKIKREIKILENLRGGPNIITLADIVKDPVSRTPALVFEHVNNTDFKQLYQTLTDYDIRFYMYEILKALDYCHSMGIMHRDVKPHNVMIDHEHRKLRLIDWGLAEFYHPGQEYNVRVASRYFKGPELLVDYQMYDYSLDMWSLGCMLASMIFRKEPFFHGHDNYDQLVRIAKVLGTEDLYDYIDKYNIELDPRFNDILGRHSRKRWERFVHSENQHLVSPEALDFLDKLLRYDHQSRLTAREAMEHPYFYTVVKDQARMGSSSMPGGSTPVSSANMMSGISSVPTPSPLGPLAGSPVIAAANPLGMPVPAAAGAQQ
Sequence of Casein kinase II (P67870 whole entry): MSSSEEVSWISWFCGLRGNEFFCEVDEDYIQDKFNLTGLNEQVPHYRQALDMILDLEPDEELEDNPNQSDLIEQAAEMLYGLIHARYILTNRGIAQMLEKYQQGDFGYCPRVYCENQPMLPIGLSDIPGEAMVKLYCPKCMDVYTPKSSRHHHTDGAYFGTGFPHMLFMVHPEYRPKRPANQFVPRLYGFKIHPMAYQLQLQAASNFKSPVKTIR
Sequence of Casein kinase II (P68400 whole entry): as the sequence (P68400 whole entry) above
Sequence of Casein kinase II (P19784 whole entry): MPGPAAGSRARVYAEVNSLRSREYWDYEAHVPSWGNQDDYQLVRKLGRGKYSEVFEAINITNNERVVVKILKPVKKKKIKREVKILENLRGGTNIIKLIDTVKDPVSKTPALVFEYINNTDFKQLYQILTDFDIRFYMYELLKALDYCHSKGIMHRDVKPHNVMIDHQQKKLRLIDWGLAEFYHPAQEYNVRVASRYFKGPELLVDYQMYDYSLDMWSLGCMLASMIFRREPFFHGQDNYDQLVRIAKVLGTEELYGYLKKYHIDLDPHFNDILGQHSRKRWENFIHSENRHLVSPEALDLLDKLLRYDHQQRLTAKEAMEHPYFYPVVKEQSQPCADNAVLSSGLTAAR
Sequence of Dual specificity tyrosine-phosphorylation-regulated kinase 1B (Homo sapiens) (Q9Y463 whole entry, looked up): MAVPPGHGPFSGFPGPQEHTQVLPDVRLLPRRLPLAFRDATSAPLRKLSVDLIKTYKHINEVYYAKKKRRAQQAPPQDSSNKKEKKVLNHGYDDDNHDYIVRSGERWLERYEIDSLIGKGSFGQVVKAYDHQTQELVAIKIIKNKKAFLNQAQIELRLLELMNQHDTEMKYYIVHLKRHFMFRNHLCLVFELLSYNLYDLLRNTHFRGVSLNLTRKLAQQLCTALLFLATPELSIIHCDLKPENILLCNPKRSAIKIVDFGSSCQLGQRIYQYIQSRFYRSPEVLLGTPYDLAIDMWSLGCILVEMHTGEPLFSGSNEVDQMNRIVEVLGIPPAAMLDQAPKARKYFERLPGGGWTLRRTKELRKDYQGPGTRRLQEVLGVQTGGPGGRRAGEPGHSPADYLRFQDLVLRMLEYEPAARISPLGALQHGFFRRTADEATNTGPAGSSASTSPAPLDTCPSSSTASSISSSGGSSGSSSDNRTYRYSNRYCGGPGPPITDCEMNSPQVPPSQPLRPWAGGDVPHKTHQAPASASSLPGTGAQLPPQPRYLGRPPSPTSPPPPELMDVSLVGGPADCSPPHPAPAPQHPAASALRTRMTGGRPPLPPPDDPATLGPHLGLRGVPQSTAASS
Sequence of Death-associated protein kinase 2 (Homo sapiens) (Q9UIK4 whole entry, looked up): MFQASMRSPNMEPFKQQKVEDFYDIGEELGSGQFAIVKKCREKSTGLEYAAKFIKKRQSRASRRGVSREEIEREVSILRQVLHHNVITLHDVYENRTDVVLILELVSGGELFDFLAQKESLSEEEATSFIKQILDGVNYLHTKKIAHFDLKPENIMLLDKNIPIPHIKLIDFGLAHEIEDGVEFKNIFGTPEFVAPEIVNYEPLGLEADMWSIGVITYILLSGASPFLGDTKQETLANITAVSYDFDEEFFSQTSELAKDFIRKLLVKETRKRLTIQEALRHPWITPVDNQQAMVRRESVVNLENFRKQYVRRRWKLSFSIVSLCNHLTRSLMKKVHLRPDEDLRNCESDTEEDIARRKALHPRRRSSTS
Sequence of Dual specificity tyrosine-phosphorylation-regulated kinase 3 (Homo sapiens) (O43781 whole entry): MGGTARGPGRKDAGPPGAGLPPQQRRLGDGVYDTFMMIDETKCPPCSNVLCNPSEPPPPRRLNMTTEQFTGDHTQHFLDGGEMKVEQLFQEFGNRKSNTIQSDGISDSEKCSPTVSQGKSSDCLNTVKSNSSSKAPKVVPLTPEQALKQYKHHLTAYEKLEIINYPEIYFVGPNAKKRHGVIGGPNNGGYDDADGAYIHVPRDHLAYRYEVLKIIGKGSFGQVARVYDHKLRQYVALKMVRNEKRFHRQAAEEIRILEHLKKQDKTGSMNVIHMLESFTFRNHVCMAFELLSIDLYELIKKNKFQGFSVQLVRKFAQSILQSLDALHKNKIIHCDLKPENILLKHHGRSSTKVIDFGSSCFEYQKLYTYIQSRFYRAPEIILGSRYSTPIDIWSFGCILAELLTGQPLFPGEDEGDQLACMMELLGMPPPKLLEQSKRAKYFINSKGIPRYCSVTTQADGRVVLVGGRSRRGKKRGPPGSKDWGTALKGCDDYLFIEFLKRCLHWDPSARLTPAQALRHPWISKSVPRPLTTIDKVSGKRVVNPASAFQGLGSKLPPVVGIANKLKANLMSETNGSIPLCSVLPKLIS
Sequence of Bone morphogenetic protein receptor type-1B (Homo sapiens) (O00238 whole entry): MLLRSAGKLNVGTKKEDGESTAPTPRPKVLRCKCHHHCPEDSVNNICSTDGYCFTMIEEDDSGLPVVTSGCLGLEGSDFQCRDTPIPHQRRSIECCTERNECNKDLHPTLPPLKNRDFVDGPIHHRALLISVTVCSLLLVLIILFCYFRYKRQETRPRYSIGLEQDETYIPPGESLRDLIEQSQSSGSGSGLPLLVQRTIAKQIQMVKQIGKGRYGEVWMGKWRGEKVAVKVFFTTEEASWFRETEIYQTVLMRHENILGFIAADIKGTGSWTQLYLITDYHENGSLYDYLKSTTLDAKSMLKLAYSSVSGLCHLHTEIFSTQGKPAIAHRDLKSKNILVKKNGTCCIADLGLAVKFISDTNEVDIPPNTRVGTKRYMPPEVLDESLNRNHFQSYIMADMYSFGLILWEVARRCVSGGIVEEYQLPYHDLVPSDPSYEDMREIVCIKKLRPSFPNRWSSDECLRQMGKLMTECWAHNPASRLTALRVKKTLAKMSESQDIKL
Sequence of Death-associated protein kinase 3 (Homo sapiens) (O43293 whole entry, looked up): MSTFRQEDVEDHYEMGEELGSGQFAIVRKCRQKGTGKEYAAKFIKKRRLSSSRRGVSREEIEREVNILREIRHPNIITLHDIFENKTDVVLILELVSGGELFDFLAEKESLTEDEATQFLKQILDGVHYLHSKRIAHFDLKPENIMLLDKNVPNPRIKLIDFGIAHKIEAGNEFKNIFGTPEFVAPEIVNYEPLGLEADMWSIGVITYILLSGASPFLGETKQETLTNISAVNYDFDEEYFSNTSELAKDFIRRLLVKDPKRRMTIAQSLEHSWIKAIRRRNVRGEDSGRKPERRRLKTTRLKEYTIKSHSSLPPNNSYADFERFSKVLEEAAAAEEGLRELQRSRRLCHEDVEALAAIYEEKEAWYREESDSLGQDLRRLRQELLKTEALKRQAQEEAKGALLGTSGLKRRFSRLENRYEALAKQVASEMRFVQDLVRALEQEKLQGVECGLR

hepatocyte CLint [1]: > 300 µL/min/1e6 cells
IC50 [2]: < 3 nM
solubility at 24 h [3]: 275 µM (≈ 135 µg/mL)
fraction unbound at 10 µM [4]: 0.18
IC50 [5]: 5 nM
IC50 [6]: 300 nM
microsomal CLint [7]: 135 µL/min/mg
SMILES: CC(=O)Nc1cc(Nc2cc(NC3CC3)n3ncc(C#N)c3n2)ccc1N(C)CCN1CCOCC1

hepatocyte CLint [1]: 26 µL/min/1e6 cells
solubility at 24 h [3]: 15 µM (≈ 5.21 µg/mL)
fraction unbound at 10 µM [4]: 0.05
IC50 [6]: 600 nM
microsomal CLint [7]: 20 µL/min/mg
SMILES: CC(=O)Nc1cccc(Nc2cc(NC3CC3)n3ncc(C#N)c3n2)c1
GI50 [8]: 700 nM
GI50 [9]: 700 nM

hepatocyte CLint [1]: 7 µL/min/1e6 cells
solubility at 24 h [3]: 570 µM (≈ 254 µg/mL)
fraction unbound at 10 µM [4]: 0.18
IC50 [6]: 1100 nM
microsomal CLint [7]: < 4 µL/min/mg
SMILES: CC(=O)Nc1cc(Nc2cc(NC3CC3)n3ncc(C#N)c3n2)ccc1N1CCN(C)CC1

hepatocyte CLint [1]: 17 µL/min/1e6 cells
IC50 [2]: < 3 nM
solubility at 24 h [3]: 2 µM (≈ 0.841 µg/mL)
fraction unbound at 10 µM [4]: 0.07
microsomal CLint [7]: 21 µL/min/mg
SMILES: CC(=O)Nc1cc(Nc2cc(NC3CC3)n3ncc(C#N)c3n2)ccc1N(C)CCO

hepatocyte CLint [1]: < 1 µL/min/1e6 cells
IC50 [2]: < 3 nM
solubility at 24 h [3]: 825 µM (≈ 358 µg/mL)
fraction unbound at 10 µM [4]: 0.33
IC50 [5]: 4 nM
IC50 [6]: 400 nM
microsomal CLint [7]: < 3 µL/min/mg
SMILES: CC(=O)Nc1cc(Nc2cc(NC3CC3)n3ncc(C#N)c3n2)ccc1N(C)C[C@@H](C)N

hepatocyte CLint [1]: < 1 µL/min/1e6 cells
IC50 [2]: < 3 nM
solubility at 24 h [3]: 590 µM (≈ 255 µg/mL)
fraction unbound at 10 µM [4]: 0.31
IC50 [5]: 70 nM
IC50 [6]: 690 nM
microsomal CLint [7]: < 3 µL/min/mg
SMILES: CC(=O)Nc1cc(Nc2cc(NC3CC3)n3ncc(C#N)c3n2)ccc1N1CC[C@H](N)C1

hepatocyte CLint [1]: 2 µL/min/1e6 cells
IC50 [2]: < 3 nM
solubility at 24 h [3]: > 1000 µM
fraction unbound at 10 µM [4]: 0.3
IC50 [6]: 32 nM
microsomal CLint [7]: 5 µL/min/mg
SMILES: CCN(CCN)c1ccc(Nc2cc(NC3CC3)n3ncc(C#N)c3n2)cc1NC(C)=O

hepatocyte CLint [1]: < 1 µL/min/1e6 cells
solubility at 24 h [3]: > 1000 µM
fraction unbound at 10 µM [4]: 0.2
IC50 [6]: 650 nM
microsomal CLint [7]: < 3 µL/min/mg
SMILES: CC(=O)Nc1cc(Nc2cc(NC3CC3)n3ncc(C#N)c3n2)ccc1N1CCC[C@@H](N)C1

inhibition [12]: > 50%
hepatocyte CLint [1]: 8 µL/min/1e6 cells
inhibition [13]: > 50%
solubility at 24 h [3]: > 1000 µM
inhibition [17]: 74%
inhibition [19]: > 50%
fraction unbound at 10 µM [4]: 0.39
inhibition [22]: > 50%
inhibition [23]: > 50%
inhibition [24]: > 50%
IC50 [6]: 43 nM
Drug uptake [25]: Not Active
inhibition [28]: > 50%
inhibition [31]: > 50%
microsomal CLint [7]: 7 µL/min/mg
SMILES: CC(=O)Nc1cc(Nc2cc(NC3CC3)n3ncc(C#N)c3n2)ccc1N(C)CCN
inhibition [10]: Dose-dependent effect
inhibition in vivo at 30 mg/kg [11]: 74%
TGI [14]: Dose-dependent effect
inhibition in vivo at 10 mg/kg [15]: 40%
inhibition [16]: Dose-dependent effect
inhibition [18]: Active
GI50 [8]: 5 nM
inhibition in vivo at 30 mg/kg [20]: 94%
GI50 [21]: 50 nM
inhibition [26]: > 50%
Activity [27]: 6.8%
Activity [29]: Dose-dependent effect
GI50 [9]: 10 nM
inhibition [30]: > 50%
inhibition [32]: Dose-dependent effect
Activity [33]: Dose-dependent effect
TGI [34]: Dose-dependent effect
IC50 [35]: > 100000 nM
